The subject of data set [1] is Aspergillus niger. In words: Ratio of MIC for drug to ketoconazole against Aspergillus niger. The format is functional. The procedure, abridged:
(§1)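 FIC is calculated as the MIC of the test compound divided by the MIC of ketoconazole. Both MICs come from 24 h NCCLS broth microdilution in RPMI 1640/MOPS, starting from an 8 mM stock in twofold dilutions, at 6×10^3 CFU/mL. Incubation is at 37 °C for A. fumigatus and A. terreus and at 30 °C for the other strains.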

For data set [2], the system named is Candida albicans. The data set can be described thus: Antifungal activity against Candida albicans after 24 hrs by broth microdilution method. In kind it is functional. The procedure, abridged: (§2)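 Broth microdilution per NCCLS in RPMI 1640 (L-glutamine, MOPS, no bicarbonate). An 8 mM stock in DMSO/methanol 1:10 is serially diluted twofold; NONOate salts go through 0.1 M NaOH, with only the last step in medium. Inoculum is 6×10^3 CFU/mL final. A. fumigatus and A. terreus are incubated 24 h at 37 °C; others at 30 °C. MIC is the lowest dilution without visible growth, read nephelometrically.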

Data set [3] deals with Aspergillus fumigatus. The data set can be described thus: Ratio of MIC for drug to ketoconazole against Aspergillus fumigatus. In kind it is functional. In short, it runs like this: as §1
Data set [4] has as its system Sporobolomyces salmonicolor. The data set can be described thus: Antifungal activity against Sporobolomyces salmonicolor after 24 hrs by broth microdilution method. The format is functional. The procedure, abridged:
as §2

The test system of data set [5] is Aspergillus fumigatus. The data set can be described thus: Antifungal activity against Aspergillus fumigatus after 24 hrs by broth microdilution method. In kind it is functional. The procedure, abridged: as §2
Data set [6] concerns Nakaseomyces glabratus. In words: Ratio of MIC for drug to ketoconazole against Candida glabrata. In kind it is functional. The procedure, abridged:
as §1

Data set [7] has as its system Aspergillus terreus. In words: Ratio of MIC for drug to ketoconazole against Aspergillus terreus. In kind it is functional. The procedure, abridged: as §1
The subject of data set [8] is Sporobolomyces salmonicolor. The data set can be described thus: Ratio of MIC for drug to ketoconazole against Sporobolomyces salmonicolor. The format is functional. The procedure, abridged: as §1
Data set [9] deals with Aspergillus niger. In words: Antifungal activity against Aspergillus niger after 24 hrs by broth microdilution method. In kind it is functional. In short, it runs like this: as §2
The test system of data set [10] is Fusarium oxysporum. In words: Antifungal activity against Fusarium oxysporum after 24 hrs by agar diffusion method.
The subject of data set [11] is Candida albicans. The data set can be described thus: Ratio of MIC for drug to ketoconazole against Candida albicans. The format is functional. In short, it runs like this:
as §1

The test system of data set [12] is Penicillium chrysogenum. The data set can be described thus: Ratio of MIC for drug to ketoconazole against Penicillium notatum. In kind it is functional. In short, it runs like this: as §1
In data set [13] the test system is Penicillium chrysogenum. The data set can be described thus: Antifungal activity against Penicillium notatum after 24 hrs by broth microdilution method. The format is functional. The procedure, abridged:
as §2

The test system of data set [14] is Nakaseomyces glabratus. In words: Antifungal activity against Candida glabrata after 24 hrs by broth microdilution method. The format is functional. In short, it runs like this:
as §2

Data set [15] has as its system Aspergillus terreus. In words: Antifungal activity against Aspergillus terreus after 24 hrs by broth microdilution method. The format is functional. The procedure, abridged:
as §2

Data set [16] concerns Fusarium oxysporum. In words: Ratio of MIC for drug to ketoconazole against Fusarium oxysporum. In kind it is functional.
Data set [17] in a line: Chemical stability of compound assessed as half life of nitric oxide release at pH 7.4. Particulars: buffer. In kind it is physicochemical.

For `[Na+].[O-]/N=[N+](\[O-])N1CCN(c2ccc(OC[C@H]3CO[C@](Cn4ccnc4)(c4ccc(Cl)cc4Cl)O3)cc2)CC1`, the Ratio in the data set on Aspergillus niger [1] is on record as 1.6; in the data set on Aspergillus fumigatus [3], 3.2; in the data set with Nakaseomyces glabratus [6] it was 1; in the data set on Aspergillus terreus [7], 3.2; in data set [8], 0.8; with Candida albicans [11], 4. The results for the Ratio in the data set on Penicillium chrysogenum [12] and with Fusarium oxysporum [16] were 2.5 and 0.4, respectively. The MIC in the data set with Candida albicans [2] was determined as 100 µM; in data set [4] it was 1.25 µM; against Aspergillus fumigatus [5], 200 µM; in the data set on Aspergillus niger [9] it was 100 µM; in the data set on Fusarium oxysporum [10] it was 200 µM; in the data set with Penicillium chrysogenum [13], 20 µM. Besides, the MIC in the data set on Nakaseomyces glabratus [14] was 12.5 µM; in the data set on Aspergillus terreus [15] it was 100 µM. Besides, the t1/2 in data set [17] is 4.5 min.

Values taken from ChEMBL document CHEMBL1140048, “NO-donors. Part 17: Synthesis and antimicrobial activity of novel ketoconazole-NO-donor hybrid compounds” (Bioorg Med Chem, 2008).
